# Sampled rows, rich in hits. Any-hit rate of the full collection: about 2.3%.
# TRPC6 act: mouse TRPC6 channel activators, primary screen, cell-based, HEK293, membrane potential dye; actives 0.13% (n = 310,000); AID 2550, 2010; HEK293-TRPC6 membrane potential dye fluorescence; hits give high values; Short transient receptor potential channel 6 (Mus musculus), Q61143; B-score at 10 µM;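 active = B-score of the integrated fluorescence ratio above library mean plus 3 SD, and starting fluorescence ratio within library mean plus 5 SD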;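 note: higher score means more depolarization so channel activation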
# Target sequence (Q61143 whole entry, looked up): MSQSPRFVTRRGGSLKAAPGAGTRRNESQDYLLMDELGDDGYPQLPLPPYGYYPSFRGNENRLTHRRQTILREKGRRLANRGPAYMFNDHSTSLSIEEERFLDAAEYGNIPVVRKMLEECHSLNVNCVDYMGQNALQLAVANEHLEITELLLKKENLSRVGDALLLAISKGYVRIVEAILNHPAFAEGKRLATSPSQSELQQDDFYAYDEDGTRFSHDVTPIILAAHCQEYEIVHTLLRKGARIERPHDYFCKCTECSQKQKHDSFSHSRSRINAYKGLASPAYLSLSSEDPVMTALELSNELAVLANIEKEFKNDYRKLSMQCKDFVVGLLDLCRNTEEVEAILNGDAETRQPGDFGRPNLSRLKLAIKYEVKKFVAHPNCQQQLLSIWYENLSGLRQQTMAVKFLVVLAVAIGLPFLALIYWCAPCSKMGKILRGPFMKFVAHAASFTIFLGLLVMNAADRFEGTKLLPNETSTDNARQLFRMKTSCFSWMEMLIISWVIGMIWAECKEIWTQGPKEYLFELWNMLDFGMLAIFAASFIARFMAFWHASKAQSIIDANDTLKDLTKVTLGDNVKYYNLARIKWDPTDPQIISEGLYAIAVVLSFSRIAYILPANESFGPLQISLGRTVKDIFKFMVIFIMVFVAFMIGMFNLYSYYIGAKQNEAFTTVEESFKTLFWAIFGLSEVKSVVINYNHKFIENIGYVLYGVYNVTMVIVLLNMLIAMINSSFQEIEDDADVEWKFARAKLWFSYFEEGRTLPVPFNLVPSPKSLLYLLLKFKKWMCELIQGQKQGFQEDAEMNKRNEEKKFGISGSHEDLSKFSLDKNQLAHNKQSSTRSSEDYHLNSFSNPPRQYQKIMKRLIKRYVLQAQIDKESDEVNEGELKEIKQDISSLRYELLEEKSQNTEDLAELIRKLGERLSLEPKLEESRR
# TRPC4 inh: inhibitors of mouse TRPC4 channel, primary screen, Fluo4 calcium, HEK293 TRPC4beta/mu-opioid cells | Short transient receptor potential channel 4 (Mus musculus), Q9QUQ5 | DAMGO-evoked Fluo4 calcium flux; hits give low values | B-score at 10 µM | actives 0.39% (n = 300,000) | AID 2247, 2010;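 active = B-score over 3 SD under the library average, no early fluorescence shift, positive overall ratio signal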
#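 Assay system: HEK293 cells with stable TRPC4beta plus mu-opioid receptor expression; Probe or stimulus: DAMGO in two steps, submaximal then maximal; Dosing: single-point compound dosing; Measured by: Fluo4 calcium-dye fluorescence, kinetic read; Read-out basis: B score from integrated Fluo4 fluorescence ratio.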
# TRPC4 PAM: positive allosteric modulators of TRPC4, primary screen, cell-based, mouse TRPC4beta, HEK293 mu-opioid, Fluo-4 calcium | actives 0.42% (n = 310,000) | Short transient receptor potential channel 4 (Mus musculus), Q9QUQ5 | AID 2227, 2009 | DAMGO EC20, Fluo-4 Ca2+ flux; hits give high values | B-score at 10 µM;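 active = B-score of calcium response area above 5 SD of library B-scores, with initial fluorescence ratio within 5 SD of library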;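 note: B-score of integrated fluorescence ratio over time as area under calcium response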
# TRPC6 inhibitor: mouse TRPC6 channel inhibitors, primary screen, cell-based, HEK293, membrane potential dye; B-score at 10 µM; actives 1.1% (n = 310,000); Short transient receptor potential channel 6 (Mus musculus), Q61143; ACh-evoked depolarization; hits give low values;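 active = B-score under library mean minus 3 SD, initial fluorescence not abnormally high, positive integrated signal ratio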;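 note: B-score derived from integrated fluorescence ratio over the kinetic read; more negative B-score means stronger inhibition of depolarization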
# TRPC4 act: activators of mouse TRPC4 channel, primary screen, Fluo4 calcium, HEK293 TRPC4beta/mu-opioid cells; Fluo4 calcium fluorescence; hits give high values; B-score at 10 µM; actives 0.49% (n = 310,000); AID 2237, 2010;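 active = B-score above 5 SD of library B-scores, and initial fluorescence ratio not above library mean plus 5 SD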;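 note: positive B-score marks a calcium rise read as TRPC4 activation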
#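 Material: HEK293 stable line with TRPC4beta plus mu-opioid receptor; technique: Fluo4 calcium-sensitive dye fluorescence, kinetic, 1 Hz baseline; timing: Fluo4 dye loading 45 min at room temperature, 110 s recording; controls: assay buffer as low control, maximal DAMGO as high control; read-out: integrated baseline-normalised fluorescence ratio, converted to per-well B score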
# TRPC4 sel inh 2: mouse TRPC4 off-target activity of TRPC6 inhibitors, second screen. shares compounds with TRPC6 inhibitor. HEK293 TRPC4/MOR, membrane potential dye fluorescence; channel activated by saturating DAMGO dose. inhibition, % at 10 µM. actives 42% (n = 920);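 active = compounds whose fluorescence signal differed from control wells by over 3 SD, either direction, in both duplicate plates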
# TRPC4 spec: mouse TRPC4 modulation by TRPC6 hits, confirmation, selectivity assay for TRPC6 inhibitor project, cell-based, HEK293 TRPC4/mu-opioid, membrane potential dye. shares compounds with TRPC6 inhibitor. membrane potential fluorescence. activity change, negative = inhibition, % at 10 µM. actives 61% (n = 920). AID 2777, 2010;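 active = rise or fall in signal beyond 3 SD of buffer-only wells in both replicate plates, either sign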;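 note: integrated kinetic ratio of fluorescence range over baseline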
# HEK293 MPD ctr 2-1: nonspecific membrane potential effects, parental HEK293, confirmation, counter-screen for TRPC6 inhibitor project, cell-based, second counter screen. parental HEK293 membrane potential dye fluorescence; maximal acetylcholine challenge after compound addition. shares compounds with TRPC6 inhibitor. signal change vs control, % at 10 µM. AID 2779, 2010. actives 31% (n = 920);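 active = membrane potential signal moving either way by over 3 SD of the maximum-effect control, in both duplicate plates, meaning non-specific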
# HEK293 MPD ctr-1: membrane potential modulation in parental HEK293, confirmation, counter-screen for TRPC6 inhibitor project, cell-based. shares compounds with TRPC6 inhibitor. parental HEK293 membrane potential dye fluorescence. membrane potential signal change, % at 10 µM. actives 60% (n = 920). AID 2780, 2010;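 active = membrane potential signal shifting up or down by more than 3 SD of buffer-only wells, on both duplicate plates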
# HEK293 MPD ctr-2: parental HEK293 membrane potential modulation, confirmation, counter-screen for TRPC6 modulator project, cell-based. membrane potential signal change, % at 10 µM. shares compounds with TRPC6 inhibitor. membrane potential dye fluorescence. actives 51% (n = 2,400);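 active = membrane potential signal moves up or down beyond 5 SD from buffer-only wells, on both duplicate plates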
# HEK293 MPD ctr 2-2: second counter-screen for TRPC6 modulators: effect in parental HEK293 cells; shares compounds with TRPC6 inhibitor; membrane potential dye fluorescence; after compound, maximal acetylcholine stimulation; inhibition, % at 10 µM; actives 14% (n = 2,400);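 active = membrane potential signal drops by more than 5 SD from the mean control signal, in both duplicate plates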;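 note: plate controls were acetylcholine ECmax control wells for no effect and buffer only wells for full effect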
# TRPC4/MOR mod: TRPC4 modulation by TRPC6 hit compounds, confirmation, selectivity assay for TRPC6 modulator project, cell-based, HEK293 TRPC4/mu-opioid, membrane potential dye, mouse; shares compounds with TRPC6 inhibitor; membrane potential fluorescence; percent change from control (negative = decrease, positive = increase), % at 10 µM; actives 69% (n = 2,400);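 active = membrane potential signal moved up or down beyond 5 SD of buffer control wells, in both duplicate plates, actives on both sides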;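 note: plate controls were assay buffer wells for no effect and DAMGO maximal-effect wells for full effect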
# TRPC4/MOR inh 2: second selectivity test of TRPC6 modulators against mouse TRPC4. shares compounds with TRPC6 inhibitor. HEK293 TRPC4/mu-opioid, membrane potential dye fluorescence; stimulated with maximal-effect DAMGO. inhibition, % at 10 µM. actives 55% (n = 2,400);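 active = drop in membrane potential signal beyond 5 SD of the control wells in both duplicate plates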;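 note: TRPC4 counter screen for TRPC6 hits run under conditions tuned for TRPC6 not TRPC4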
# TRPC6 inh conf: mouse TRPC6 channel inhibitors, confirmation, HEK293 cells, membrane potential dye, duplicate; shares compounds with TRPC6 inhibitor; ACh-evoked depolarization; inhibition, % at 10 µM; actives 43% (n = 3,300); AID 488960, 2010;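 active = fluorescence ratio falls more than 5 SD below the full-stimulation control mean, in both duplicate runs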;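 note: integrated fluorescence ratio of peak minus minimum over baseline after agonist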
# TRPC6 act conf: mouse TRPC6 channel activators, confirmation, HEK293 cells, membrane potential dye, duplicate | AID 488961, 2010 | shares compounds with TRPC6 inhibitor | actives 11% (n = 2,800) | HEK293-TRPC6 membrane potential dye fluorescence, FDSS | activation, % at 10 µM;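 active = ratio signal rise beyond 5 SD above unstimulated control wells' mean, seen in both duplicate runs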;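 note: plate controls were buffer EC0 wells for no effect and acetylcholine ECmax response for full effect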
# Starred values were filed as active, the others as inactive; i = inactive; . = no result shown.
SMILES,TRPC6 act,TRPC4 inh,TRPC4 PAM,TRPC6 inhibitor,TRPC4 act,HEK293 MPD ctr-2,HEK293 MPD ctr 2-2,TRPC4/MOR mod,TRPC4/MOR inh 2,TRPC6 inh conf,TRPC6 act conf,others
CCC(COC(=O)Nc1cccc(C)c1)NC(=O)OCC(C)C (stereo unspecified),i,i,i,-5.09*,i,i,i,i,i,i,i,
Cn1cc(Cl)c(C(=O)OCC(=O)Nc2ccc(S(N)(=O)=O)cc2)n1,i,i,i,i,i,.,.,.,.,.,.,
CCCC1(C(=O)OCC)NC(c2ccc(OC)cc2OC)C2C(=O)N(c3ccccc3)C(=O)C21 (stereo unspecified),i,i,i,i,i,.,.,.,.,.,.,
Cc1sc2nc(CN3CCCC3)nc(NCc3ccncc3)c2c1C,i,i,i,i,i,.,.,.,.,.,.,
Cc1ccc(Oc2ccc(NC(=O)Cn3ccsc3=N)cc2)cc1,i,i,i,-8.29*,60*,.,.,.,.,89.0%*,i,TRPC4 sel inh 2=29.0%*;TRPC4 spec=i;HEK293 MPD ctr 2-1=i;HEK293 MPD ctr-1=i
CCn1cc(Br)c(C(=O)NCc2ccco2)n1,i,i,i,-5.82*,i,i,i,i,i,i,i,
COc1cc(/C=C(\C#N)c2ccccn2)cc(OC)c1O,13.6*,i,i,-5.11*,i,458.0%*,72.5%*,66.5%*,i,46.5%*,146.5%*,
Cc1ccc(OCc2cc(C(=O)NC(C)Cc3cccnc3)no2)cc1C (stereo unspecified),i,i,i,i,i,.,.,.,.,.,.,
COc1ccccc1CNCC(=O)Nc1ccc(C#N)cc1,i,i,i,i,i,.,.,.,.,.,.,
CCN1CCN(CCn2c(=S)[nH]c3ccccc3c2=O)CC1,i,i,i,-6.33*,i,i,i,i,i,41.0%*,i,
CCN1CNC(=S)N(c2cccc(C)c2)C1,i,i,i,i,i,.,.,.,.,.,.,
O=C(NCc1ccc2c(c1)OCO2)c1ccc(NC(=O)C2CCCO2)cc1 (stereo unspecified),i,i,i,i,i,.,.,.,.,.,.,
COc1ccccc1CNCC(=O)Nc1ccc(C(F)(F)F)cc1,i,i,i,-5.22*,i,i,i,i,42.5%*,i,i,
OCCNCc1cc(Br)ccc1OCc1ccc(Cl)cc1,i,i,i,-5.65*,i,101.5%*,i,17.0%*,89.0%*,45.0%*,.,
CCN(CC)CCCNc1cc(C(F)(F)F)c(C#N)c2nc3ccccc3n12,i,i,i,-6.53*,i,i,66.0%*,-66.0%*,71.0%*,70.0%*,i,
CCCCCc1nc2sc3c(c2c(=O)n1NC(=O)c1ccc([N+](=O)[O-])cc1)CC(C)(C)OC3,i,i,i,-5.66*,i,i,i,i,63.5%*,56.5%*,i,
CCN(CC)S(=O)(=O)c1ccc(NC(=O)CCNC(=O)c2ccco2)cc1,i,i,i,i,i,.,.,.,.,.,.,
Cc1ccc(C(=O)NCC(=O)OCc2csc(-c3ccccc3)n2)cc1,i,i,i,i,i,.,.,.,.,.,.,
Cc1ccc(S(=O)(=O)N2CCC(=O)N(CCOC(=O)Nc3ccccc3C)CC2)cc1,i,i,i,i,i,.,.,.,.,.,.,
COc1cc2ccccc2nn1,i,i,i,i,i,.,.,.,.,.,.,
CCN(CC)c1ccc(C=C2C(=O)OC3(CCCCC3)OC2=O)cc1,58.8*,i,i,i,i,723.5%*,i,161.5%*,i,i,188.0%*,
c1ccc(CCNc2ccnc3cc4ccccc4cc23)cc1,i,i,i,i,i,.,.,.,.,.,.,
Cc1ccc(N/C(N)=N/c2nc(C)cc(N3CCCCC3)n2)c(C)c1,i,i,i,-8.95*,i,339.0%*,i,74.5%*,66.0%*,82.5%*,.,

# Source: PubChem (Johns Hopkins Ion Channel Center)
